{"source": "ChEMBL document CHEMBL1122269", "about": "“Synthesis and biological evaluation of neutral derivatives of 5-fluoro-2'-deoxyuridine 5'-phosphate” (1983)", "key": {"P388 [1]": {"system": "P388", "assay": "Average percentage weight change on day 6 in murine leukemia P388 sensitive to 5-FU at dose 500 mg/kg", "assay_type": "functional, Mus musculus", "method_in_brief": "(§1)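 Male BDF₁ mice, six per group, average weight 23 g, were inoculated ip on day 0 with 1×10^6 P-388 leukemia cells, either 5-FU-sensitive or 5-FU-resistant. Compound in 0.9% saline was given ip once daily for 5 consecutive days, starting 24 h after tumor transplantation. Saline-treated animals served as controls.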"}, "P388 [2]": {"system": "P388", "assay": "Percentage increase in life span of murine leukemia P388 sensitive to 5-FU at dose 300 mg/kg", "assay_type": "functional", "conditions": "Mus musculus", "method_in_brief": "(§2)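 P-388 model in male BDF₁ mice, six per group, average weight 23 g: 1×10^6 cells ip on day 0, then compound in 0.9% saline ip daily ×5 from 24 h. Mice were observed up to 60 days. % ILS = (T/C − 1) × 100, using median survival of treated mice versus saline-treated controls.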"}, "P388 [3]": {"system": "P388", "assay": "Median survival time (MST) of murine leukemia P388 (1*10e 6 cells) resistant to 5-FU in mice, dose of 108 mg/kg(ip)", "assay_type": "functional, Mus musculus", "method_in_brief": "(§3)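 Male BDF₁ mice, six per group, average weight 23 g, were inoculated ip with 1×10^6 P-388 cells on day 0. Compound in 0.9% saline was given ip daily for 5 days from 24 h post-implant. Mice were followed for 60 days or until death, and median survival time was recorded. Saline-treated controls numbered 20 mice.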"}, "P388 [4]": {"system": "P388", "assay": "Median survival time (MST) of murine leukemia P388 (1*10e 6 cells) sensitive to 5-FU in mice at dose of 108 mg/kg(ip)", "assay_type": "functional, Mus musculus", "method_in_brief": "as §3"}, "P388 [5]": {"system": "P388", "assay": "Median survival time (MST) of murine leukemia P388 (1*10e 6 cells) sensitive to 5-FU in mice, dose of 500 mg/kg(ip)", "assay_type": "functional, Mus musculus", "method_in_brief": "as §3"}, "P388 [6]": {"system": "P388", "assay": "Median survival time (MST) of murine leukemia P388 (1*10e 6 cells) sensitive to 5-FU in mice, dose of 300 mg/kg(ip)", "assay_type": "functional, Mus musculus", "method_in_brief": "as §3"}, "P388 [7]": {"system": "P388", "assay": "Median survival time (MST) of murine leukemia P388 (1*10e 6 cells) resistant to 5-FU in mice, dose of 300 mg/kg(ip)", "assay_type": "functional, Mus musculus", "method_in_brief": "as §3"}, "P388 [8]": {"system": "P388", "assay": "Percentage increase in life span of murine leukemia P388 sensitive to 5-FU at dose 180 mg/kg", "assay_type": "functional", "conditions": "Mus musculus", "method_in_brief": "as §2"}, "P388 [9]": {"system": "P388", "assay": "Percentage increase in life span of murine leukemia P388 resistant to 5-FU, at a dose 180 mg/kg", "assay_type": "functional", "conditions": "Mus musculus", "method_in_brief": "as §2"}, "P388 [10]": {"system": "P388", "assay": "Average percentage weight change on day 6 in murine leukemia P388 resistant to 5-FU at dose 108 mg/kg", "assay_type": "functional, Mus musculus", "method_in_brief": "as §1"}, "P388 [11]": {"system": "P388", "assay": "Average percentage weight change on day 6 in murine leukemia P388 resistant to 5-FU at dose 300 mg/Kg", "assay_type": "functional, Mus musculus", "method_in_brief": "as §1"}, "P388 [12]": {"system": "P388", "assay": "Average percentage weight change on day 6 in murine leukemia P388 sensitive to 5-FU at dose 300 mg/kg", "assay_type": "functional, Mus musculus", "method_in_brief": "as §1"}, "P388 [13]": {"system": "P388", "assay": "Average percentage weight change on day 6 in murine leukemia P388 sensitive to 5-FU at a dose 108 mg/kg", "assay_type": "functional, Mus musculus", "method_in_brief": "as §1"}, "P388 [14]": {"system": "P388", "assay": "Median survival time (MST) of murine leukemia P388 (1*10e 6 cells) resistant to 5-FU in mice, dose of 180 mg/kg(ip)", "assay_type": "functional, Mus musculus", "method_in_brief": "as §3"}, "P388 [15]": {"system": "P388", "assay": "Percentage increase in life span of murine leukemia P388 resistant to 5-FU, at a dose 108 mg/kg", "assay_type": "functional", "conditions": "Mus musculus", "method_in_brief": "as §2"}, "P388 [16]": {"system": "P388", "assay": "Median survival time (MST) of murine leukemia P388 (1*10e 6 cells) sensitive to 5-FU in mice at dose of 180 mg/kg(ip)", "assay_type": "functional, Mus musculus", "method_in_brief": "as §3"}, "P388 [17]": {"system": "P388", "assay": "Average percentage weight change on day 6 in murine leukemia P388 sensitive to 5-FU at a dose 180 mg/kg", "assay_type": "functional, Mus musculus", "method_in_brief": "as §1"}, "P388 [18]": {"system": "P388", "assay": "Percentage increase in life span of murine leukemia P388 sensitive to 5-FU at dose 500 mg/kg", "assay_type": "functional", "conditions": "Mus musculus", "method_in_brief": "as §2"}, "P388 [19]": {"system": "P388", "assay": "Percentage increase in life span of murine leukemia P388 sensitive to 5-FU at dose 108 mg/kg", "assay_type": "functional", "conditions": "Mus musculus", "method_in_brief": "as §2"}, "P388 [20]": {"system": "P388", "assay": "Average percentage weight change on day 6 in murine leukemia P388 resistant to 5-FU at dose 180 mg/kg", "assay_type": "functional, Mus musculus", "method_in_brief": "as §1"}}, "data": [{"smiles": "O=c1[nH]c(=O)n([C@H]2C[C@H](O)[C@@H](COP3(=O)NCCCO3)O2)cc1F", "note": "(stereo not given in full)", "values": [{"measurement": "Weight change", "setting": "P388 [1]", "result": -17.9, "unit": "%"}, {"measurement": "ILS at 300 mg/kg", "setting": "P388 [2]", "result": 55, "unit": "%"}, {"measurement": "MST", "setting": "P388 [3]", "result": 10, "unit": "days"}, {"measurement": "MST", "setting": "P388 [4]", "result": 12, "unit": "days"}, {"measurement": "MST", "setting": "P388 [5]", "result": 17, "unit": "days"}, {"measurement": "MST", "setting": "P388 [6]", "result": 14, "unit": "days"}, {"measurement": "MST", "setting": "P388 [7]", "result": 9, "unit": "days"}, {"measurement": "ILS at 180 mg/kg", "setting": "P388 [8]", "result": 44, "unit": "%"}, {"measurement": "ILS at 180 mg/kg", "setting": "P388 [9]", "result": 0, "unit": "%"}, {"measurement": "Weight change", "setting": "P388 [10]", "result": -3.4, "unit": "%"}, {"measurement": "Weight change", "setting": "P388 [11]", "result": -5, "unit": "%"}, {"measurement": "Weight change", "setting": "P388 [12]", "result": -15.7, "unit": "%"}, {"measurement": "Weight change", "setting": "P388 [13]", "result": -6.6, "unit": "%"}, {"measurement": "MST", "setting": "P388 [14]", "result": 10, "unit": "days"}, {"measurement": "ILS at 108 mg/kg", "setting": "P388 [15]", "result": 0, "unit": "%"}, {"measurement": "MST", "setting": "P388 [16]", "result": 13, "unit": "days"}, {"measurement": "Weight change", "setting": "P388 [17]", "result": -13.9, "unit": "%"}, {"measurement": "ILS at 500 mg/kg", "setting": "P388 [18]", "result": 89, "unit": "%"}, {"measurement": "ILS at 108 mg/kg", "setting": "P388 [19]", "result": 33, "unit": "%"}, {"measurement": "Weight change", "setting": "P388 [20]", "result": -3.7, "unit": "%"}]}]}
